# Tests used:
# Talaromyces marneffei [1] = test: Antifungal activity against Penicillium marneffei after 3 to 4 days by serial plate dilution method; format: functional
# Summary of the method: (§1)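 Sabouraud's agar (peptone 1 g, D-glucose 4 g, agar 2 g per 100 ml water, pH 5.7) plates were lawned with spore suspension (a loopful in 3 ml normal saline) and dried 1 h at 37 °C. Wells were punched and filled with compound in DMSO at 10–50 mg/ml, with a DMSO control. Plates in triplicate, 37 °C for 3–4 days.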
# Klebsiella pneumoniae [2] = test: Antibacterial activity against Klebsiella pneumoniae after 24 hrs by disk diffusion method; format: functional
# Summary of the method: (§2)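 Disc diffusion, each concentration tested in triplicate on nutrient agar seeded separately with fresh bacteria. Incubation 37 °C, 24 h. Solvent and growth controls included. Zones of inhibition recorded. The K. pneumoniae strain was recultured.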
# Escherichia coli [3] = test: Antibacterial activity against Escherichia coli ATTC 25922 after 24 hrs by broth dilution method; format: functional; settings: ATTC 25922, 24 h
# Klebsiella pneumoniae [4] = test: Antibacterial activity against Klebsiella pneumoniae after 24 hrs by […]
# Aspergillus fumigatus = test: Antifungal activity against Aspergillus fumigatus NCIM 902 after 3 to 4 days by serial plate dilution method; format: functional; summary of the method: as §1
# Staphylococcus aureus [5] = test: Antibacterial activity against Staphylococcus aureus ATTC 25923 after 24 hrs by disk diffusion method; format: functional; summary of the method: as §2
# Aspergillus flavus = test: Antifungal activity against Aspergillus flavus NCIM 524 after 3 to 4 days by serial plate dilution method; format: functional; summary of the method: as §1
# [6] = test system: Trichophyton mentagrophytes; test: Antifungal activity against Trichophyton mentagrophytes after 3 to 4 days by serial plate dilution method; format: functional; summary of the method: as §1
# Pseudomonas aeruginosa [7] = test: Antibacterial activity against Pseudomonas aeruginosa ATTC 27853 after 24 hrs by disk diffusion method; format: functional; summary of the method: as §2
# [8] = test system: Trichophyton mentagrophytes; test: Antifungal activity against Trichophyton mentagrophytes at 10 to 50 ug/ml after 3 to 4 days; format: functional
# Staphylococcus aureus [9] = test: Antibacterial activity against Staphylococcus aureus ATTC 25923 after 24 hrs by broth dilution method; format: functional; settings: ATTC 25923, 24 h
# Escherichia coli [10] = test: Antibacterial activity against Escherichia coli ATTC 25922 after 24 hrs by disk diffusion method; format: functional; summary of the method: as §2
# Talaromyces marneffei [11] = test: Antifungal activity against Penicillium marneffei at 10 to 50 ug/ml after 3 to 4 days; format: functional
# Pseudomonas aeruginosa [12] = test: Antibacterial activity against Pseudomonas aeruginosa ATTC 27853 after 24 hrs by broth dilution method; format: functional; settings: ATTC 27853, 24 h
Compound,inhibition zone (IZ) (Talaromyces marneffei [1]) [mm],inhibition zone (IZ) (Klebsiella pneumoniae [2]) [mm],MIC (Escherichia coli [3]) [µg/mL],MIC (Klebsiella pneumoniae [4]) [µg/mL],inhibition zone (IZ) (Aspergillus fumigatus) [mm],inhibition zone (IZ) (Staphylococcus aureus [5]) [mm],inhibition zone (IZ) (Aspergillus flavus) [mm],inhibition zone (IZ) [6] [mm],inhibition zone (IZ) (Pseudomonas aeruginosa [7]) [mm],MIC [8] [µg/mL],MIC (Staphylococcus aureus [9]) [µg/mL],inhibition zone (IZ) (Escherichia coli [10]) [mm],MIC (Talaromyces marneffei [11]) [µg/mL],MIC (Pseudomonas aeruginosa [12]) [µg/mL]
CCNC(=O)N1CCN(C(=O)c2cc(-c3ccc(Cl)cc3)n(-c3ccc(F)cc3)n2)CC1,19,17,12.5,50,18,18,17,24,<10,12.5,12.5,19,12.5,–
O=C(Nc1ccc(Cl)nc1)c1cc(-c2ccc(Cl)cc2)n(-c2ccc(F)cc2)n1,<10,<10,–,–,<10,<10,<10,<10,<10,–,–,<10,–,–
C=CCNC(=O)NNC(=O)c1sc(-c2cc(-c3ccc(Cl)cc3)n(-c3ccc(F)cc3)n2)nc1C,21,21,12.5,–,23,21,21,19,<10,12.5,12.5,22,12.5,–
C=CCNC(=O)N1CCN(C(=O)c2cc(-c3ccc(Cl)cc3)n(-c3ccc(F)cc3)n2)CC1,24,19,12.5,50,16,20,19,22,19,12.5,12.5,19,12.5,–
O=C(c1cc(-c2ccc(Cl)cc2)n(-c2ccc(F)cc2)n1)N1CCC(O)CC1,24,21,12.5,12.5,27,23,29,26,29,12.5,12.5,24,12.5,–
N#Cc1ccc(-c2csc(-c3cc(-c4ccc(Cl)cc4)n(-c4ccc(F)cc4)n3)n2)cc1,22,17,12.5,–,<10,19,<10,22,19,12.5,12.5,20,12.5,50
CCCCCC(=O)N1CCN(C(=O)c2cc(-c3ccc(Cl)cc3)n(-c3ccc(F)cc3)n2)CC1,19,21,12.5,–,28,18,<10,20,<10,12.5,12.5,18,12.5,–
Cc1nc(-c2cc(-c3ccc(Cl)cc3)n(-c3ccc(F)cc3)n2)sc1-c1n[nH]c(=O)o1,<10,<10,–,–,<10,<10,<10,<10,<10,–,–,<10,–,–
Fc1ccc(-n2nc(-c3nc(-c4ccc(Cl)cc4)cs3)cc2-c2ccc(Cl)cc2)cc1,<10,17,12.5,–,<10,<10,<10,19,16,–,–,21,–,–
O=C1CCN(C(=O)c2cc(-c3ccc(Cl)cc3)n(-c3ccc(F)cc3)n2)CC1,29,25,12.5,12.5,26,24,18,24,18,50,12.5,27,12.5,12.5
Cc1nc(-c2cc(-c3ccc(Cl)cc3)n(-c3ccc(F)cc3)n2)sc1C(=O)NN,20,19,12.5,50,19,20,<10,19,19,12.5,12.5,18,12.5,–
Cc1nc(-c2cc(-c3ccc(Cl)cc3)n(-c3ccc(F)cc3)n2)sc1C(=O)NNC(=O)NC(=O)c1ccc(C(F)(F)F)cc1,22,19,12.5,50,25,19,<10,17,<10,12.5,12.5,20,12.5,–
O=C(O)c1cn(C2CC2)c2cc(N3CCNCC3)c(F)cc2c1=O [CIPROFLOXACIN],–,24,6.25,6.25,–,23,–,–,28,–,6.25,32,–,6.25
O=C(c1cc(-c2ccc(Cl)cc2)n(-c2ccc(F)cc2)n1)N1CCN(C(=O)C2CC2)CC1,21,19,12.5,12.5,22,20,24,20,17,12.5,12.5,20,12.5,–
Cc1nc(NC(=O)c2cc(-c3ccc(Cl)cc3)n(-c3ccc(F)cc3)n2)sc1C(=O)O,<10,<10,–,–,<10,<10,<10,<10,<10,–,–,<10,–,–
N#Cc1ccc(NC(=O)N2CCN(C(=O)c3cc(-c4ccc(Cl)cc4)n(-c4ccc(F)cc4)n3)CC2)cc1,23,19,12.5,–,24,21,<10,21,<10,12.5,12.5,19,12.5,–
Cc1nc(-c2cc(-c3ccc(Cl)cc3)n(-c3ccc(F)cc3)n2)sc1C(=O)NNC(=S)NC(=O)c1ccccc1,<10,<10,–,–,<10,<10,<10,<10,<10,–,–,<10,–,–
CCOC(=O)c1sc(NC(=O)c2cc(-c3ccc(Cl)cc3)n(-c3ccc(F)cc3)n2)nc1C,<10,<10,–,–,<10,<10,<10,<10,<10,–,–,<10,–,–
O=C(c1cc(-c2ccc(Cl)cc2)n(-c2ccc(F)cc2)n1)N1CCNCC1,<10,19,–,12.5,23,<10,25,19,19,50,–,<10,–,50
Cc1cc(C2CCCCC2)n(O)c(=O)c1.NCCO [CICLOPIROX OLAMINE],23,–,–,–,26,–,27,27,–,3.12,–,–,6.25,–

# Reference: ChEMBL document CHEMBL1154881, “Synthesis and antimicrobial activities of novel 1,5-diaryl pyrazoles” (2010)
